pIC50: −log10 of the molar value. Calls of active or inactive are those of the source. The calls are words filed in the database; no cut-off is given here.
Tests used:
[1] = tested on: Pichia kudriavzevii; experiment: Antifungal activity against 5 x 10^6 CFU/ml Candida krusei B68404 by resazurin based fluorimetry assay; format: functional, organism-based
Outline: (§1)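 Isolates were grown on Sabouraud dextrose agar, with stocks of 5×10^6 CFU/ml in RPMI-MOPS plus 10% glycerol kept in liquid nitrogen. Each well held 10^3 CFU in 200 μl RPMI-MOPS with compound dilutions, top concentration 64 μM. After incubation, resazurin was added and fluorescence read (ex 550, em 590 nm). IC50 was relative to untreated controls, as the mean ± SD of five independent repeats.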

[2] = Half life in guinea pig infected with 10^6 CFU Microsporum canis B68128 at 20 mg/kg, po administered 2 hrs before infection for 5 days; format: ADME, organism-based, Cavia porcellus; design: dose 20 mg/kg, route oral; conditions: in vivo
[3] = tested on: Trichophyton rubrum; experiment: Antifungal activity against 5 x 10^6 CFU/ml Trichophyton rubrum B68183 by resazurin based fluorimetry assay; format: functional, organism-based; outline: as §1
[4] = Tmax in guinea pig infected with 10^6 CFU Microsporum canis B68128 at 20 mg/kg, po administered 2 hrs before infection for 5 days; format: ADME, organism-based, Cavia porcellus; design: dose 20 mg/kg, route oral; conditions: in vivo
[5] = tested on: Trichophyton mentagrophytes; experiment: Antifungal activity against 5 x 10^6 CFU/ml Trichophyton mentagrophytes B70554 by resazurin based fluorimetry assay; format: functional, organism-based; outline: as §1
[6] = tested on: Trichophyton quinckeanum; experiment: Antifungal activity against 5 x 10^6 CFU/ml Trichophyton quinckeanum B68683 by resazurin based fluorimetry assay; format: functional, organism-based; outline: as §1
[7] = Cmax in plasma of guinea pig infected with 10^6 CFU Microsporum canis B68128 at 20 mg/kg, po administered 2 hrs before infection for 5 days; format: ADME, organism-based, Cavia porcellus; design: dose 20 mg/kg, route oral
[8] = tested on: Candida albicans; experiment: Antifungal activity against 10^7 CFU/ml Candida albicans B2630 infected in vulvovaginitis rat model assessed as fungal burden at 5 mg/kg, po SID; format: functional, organism-based; design: dose 5 mg/kg; conditions: Vagina
Outline: (§2)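 Intravaginal infection with 10^7 CFU. Oral dosing once daily in PEG200, starting about 2 h before infection, for 5 days. […] Six rats in two experiments.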

[9] = tested on: Microsporum canis; experiment: Antifungal activity against 5 x 10^6 CFU/ml Microsporum canis B68128 by resazurin based fluorimetry assay; format: functional, organism-based; outline: as §1
[10] = tested on: Candida albicans; experiment: Antifungal activity against 10^7 CFU/ml Candida albicans B2630 infected in vulvovaginitis rat model assessed as fungal burden at 5 mg/kg administered tropically twice daily measured after 3 days; format: functional, organism-based; design: dose 5 mg/kg; conditions: Vagina
[11] = tested on: Kluyveromyces marxianus; experiment: Antifungal activity against 5 x 10^6 CFU/ml Candida kefyr B46120 by resazurin based fluorimetry assay; format: functional, organism-based; outline: as §1
[12] = tested on: Candida albicans; experiment: Antifungal activity against 5 x 10^6 CFU/ml Candida albicans B2630 by resazurin based fluorimetry assay; format: functional, organism-based; outline: as §1
[13] = tested on: Trichophyton rubrum; experiment: Antifungal activity against 5 x 10^6 CFU/ml Trichophyton rubrum J941704 by resazurin based fluorimetry assay; format: functional, organism-based; outline: as §1
[14] = tested on: Candida albicans; experiment: Antifungal activity against 10^7 CFU/ml Candida albicans B2630 infected in vulvovaginitis rat model assessed as fungal burden at 10 mg/kg administered tropically twice daily measured after 3 days; format: functional, organism-based; design: dose 10 mg/kg; conditions: Vagina
[15] = tested on: Candida albicans; experiment: Antifungal activity against 10^7 CFU/ml Candida albicans B2630 infected in vulvovaginitis rat model assessed as fungal burden at 10 mg/kg, po SID; format: functional, organism-based; design: dose 10 mg/kg; conditions: Vagina; outline: as §2
[16] = Cytotoxicity against human MRC5 cells; format: cell-based
Outline: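 Human lung fibroblasts (MRC-5SV40) were tested in parallel with the fungal screens. CC50 is the concentration killing 50% of cells, given as the mean ± SD of five independent repeats.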

[17] = tested on: Nakaseomyces glabratus; experiment: Antifungal activity against 5 x 10^6 CFU/ml Candida glabrata B63155 by resazurin based fluorimetry assay; format: functional, organism-based; outline: as §1
[18] = tested on: Candida albicans; experiment: Antifungal activity against 5 x 10^6 CFU/ml Candida albicans B59163 by resazurin based fluorimetry assay; format: functional, organism-based; outline: as §1
[19] = Tmax in guinea pig infected with 10^6 CFU Microsporum canis B68128 at 40 mg/kg, po administered 2 hrs before infection for 5 days; format: ADME, organism-based, Cavia porcellus; design: dose 40 mg/kg, route oral; conditions: in vivo
[20] = Half life in guinea pig infected with 10^6 CFU Microsporum canis B68128 at 40 mg/kg, po administered 2 hrs before infection for 5 days; format: ADME, organism-based, Cavia porcellus; design: dose 40 mg/kg, route oral; conditions: in vivo
[21] = Cmax in plasma of guinea pig infected with 10^6 CFU Microsporum canis B68128 at 40 mg/kg, po administered 2 hrs before infection for 5 days; format: ADME, organism-based, Cavia porcellus; design: dose 40 mg/kg, route oral
[22] = Half life in guinea pig infected with 10^6 CFU Microsporum canis B68128 at 10 mg/kg, po administered 2 hrs before infection for 5 days; format: ADME, organism-based, Cavia porcellus; design: dose 10 mg/kg, route oral; conditions: in vivo
[23] = Tmax in guinea pig infected with 10^6 CFU Microsporum canis B68128 at 10 mg/kg, po administered 2 hrs before infection for 5 days; format: ADME, organism-based, Cavia porcellus; design: dose 10 mg/kg, route oral; conditions: in vivo
[24] = Cmax in plasma of guinea pig infected with 10^6 CFU Microsporum canis B68128 at 10 mg/kg, po administered 2 hrs before infection for 5 days; format: ADME, organism-based, Cavia porcellus; design: dose 10 mg/kg, route oral

SMILES	pIC50 [1]	pIC50 [3]	pIC50 [5]	pIC50 [6]	Activity [8]	pIC50 [9]	Activity [10]	pIC50 [11]	pIC50 [12]	pIC50 [13]	Activity [14]	Activity [15]	CC50 [16] [nM]	pIC50 [17]	pIC50 [18]	also measured
CCC(C)n1ncn(-c2ccc(N3CCN(c4ccc(OCC5COC(Cn6cncn6)(c6ccc(Cl)cc6Cl)O5)cc4)CC3)cc2)c1=O (stereo not drawn) [ITRACONAZOLE]	5.38	6.25	6.43	5.53	Active	5.69	Active	6.40	5.86	6.01	Active	Active	49300	5.43	5.85	half-life [2]: 13.9 h; Tmax [4]: 2 h; Cmax [7]: 350 ng/mL
Clc1ccc(COC(Cn2ccnc2)c2ccc(Cl)cc2Cl)c(Cl)c1 (stereo not drawn) [MICONAZOLE]	5.85	6.48	6.40	6.10		6.64	Active	7.52	5.60	6.85	Active		29700	6.92	6.52	
CC(C)N1CCN(c2ccc(N3CCN(c4ccc(OC[C@H]5OC[C@](Cn6cncn6)(c6ccc(F)cc6F)O5)cc4)CC3)cc2)C1=O [PRAMICONAZOLE]	6.06	6.46	6.82	5.87	Active	6.74	Active	6.89	5.74	6.72	Active	Active	53300	6.19	7.40	Tmax [19]: 4 h; half-life [20]: 23 h; Cmax [21]: 180 ng/mL
CN(C/C=C/C#CC(C)(C)C)Cc1cccc2ccccc12 [TERBINAFINE]	4.19	7.15	7.22	8.00		7.00		5.20	4.19	7.52			63000	4.51	5.45	half-life [22]: 6.6 h; Tmax [23]: 0.7 h; Cmax [24]: 60 ng/mL
